Consider 3 compounds from ChEMBL document CHEMBL1149898, “A biaryl xanthone derivative having axial chirality from Penicillium vinaceum” (J Nat Prod, 2008).

Converted amounts (≈) assume the structure as drawn. The source made the active and inactive calls. The calls are words filed in the database; no cut-off is given here.

The subject of test [1] is Bacillus subtilis. As to the kind of experiment: Antibacterial activity against Bacillus subtilis by disk diffusion test. In kind it is functional, organism-based. In short, it runs like this: (§1)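 Bacterial suspensions were grown 2–5 h to a suitable OD, diluted with water and swabbed evenly over agar. After the inoculum dried, disks carrying 10, 50, 100 and 200 µg of compound were applied. Plates were incubated overnight, and zone diameters around the disks were measured.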
Background: Agar diffusion results depend on both activity and mobility in agar.

Test [2] concerns Escherichia coli. As to the kind of experiment: Antibacterial activity against Escherichia coli by disk diffusion test. Format: functional, organism-based. In short, it runs like this:
as §1

The subject of test [3] is Paracentrotus lividus. In words: Inhibition of sea urchin egg fertilization by sea urchin sperm assessed as inhibition of divided eggs by light microscopy. In kind it is functional, organism-based. The method, boiled down:
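Eggs were rinsed, filtered and diluted in artificial seawater to 2000 eggs/mL. "Dry" sperm was diluted 1:50 in ASW, and 10 µL was added per 1 mL eggs at 20 °C. Compounds were in DMSO at 50 µg/mL, with DMSO-only controls. Eggs were cultured at room temperature with gentle agitation, and percent divided eggs was scored by light microscopy 30 min post-fertilization.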

In test [4] the test system is Saccharomyces cerevisiae. As to the kind of experiment: Antifungal activity against Saccharomyces cerevisiae after 18 to 24 hrs by disk diffusion test. In kind it is functional, organism-based. The method, boiled down:
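Diluted yeast inoculum was spread on 90 mm agar plates supplemented with 2% glucose and dried for 5–15 min. Disks loaded with 10, 50, 100 and 200 µg of compound were placed on top. Plates were incubated 18–24 h at 28 °C, then inhibition zone diameters were measured.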

For test [5], the system named is Staphylococcus aureus. As to the kind of experiment: Antibacterial activity against Staphylococcus aureus by disk diffusion test. In kind it is functional, organism-based. In short, it runs like this: as §1
Test [6] concerns Agrobacterium tumefaciens. As to the kind of experiment: Antitumor activity against Agrobacterium tumefaciens-induced 10 ppm crown gall tumor in potato tubers at […] after 21 days by crown gall tumor potato disk test. In kind it is functional. The method, boiled down:
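Potato tubers were surface-sterilized in 1% NaOCl for 20 min and cut into 5 mm disks, 10 per 2% agar plate. A 48 h Agrobacterium tumefaciens culture, mixed with compound in DMSO at 10 or 100 µg/mL, was applied to each disk. Plates were kept at 28 °C for 21 days. Tumors per disk were counted; % inhibition = 100 − (mean tumors sample/mean control)×100.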

Turning to `CC(=O)c1cc2c(=O)c3c(C(=O)O)c(O)c(O)cc3oc2c(C(C)=O)c1C1COc2cc(O)c(O)c(C(=O)O)c2C1=O` (stereo not drawn), the outcome in test [1], in test [2], in test [4] and in test [5] was inactive. Moreover, the IC50 (usually the midpoint of a concentration-inhibition curve) in test [3] came out at 0.71 µg/mL (≈ 1.23 µM). Besides, the “inhibition (INH)” value in test [6] stood at 12%.

Turning to `CC(=O)c1cc2c(=O)c3c(C(=O)O)c(O)c(O)cc3oc2c(C(C)=O)c1-c1coc2cc(O)c(O)c(C(=O)O)c2c1=O` [VINAXANTHONE], the outcome in test [1], in test [2], in test [4] and in test [5] was inactive. The IC50 in test [3] came to 0.12 µg/mL (≈ 0.208 µM). For the same compound, in test [6], the “inhibition (INH)” value came out at 67%.

Regarding `COc1oc2cc(O)c(O)c(C(=O)O)c2c(=O)c1-c1c(C(C)=O)cc2c(=O)c3c(C(=O)O)c(O)c(O)cc3oc2c1C(C)=O`, the outcome in test [1], in test [2], in test [4] and in test [5] was inactive. Besides, the IC50 in test [3] was determined as 0.05 µg/mL (≈ 0.0824 µM). In test [6], the “inhibition (INH)” value was 72%.
